Laboratory results: ChEMBL document CHEMBL3085702, “Synthesis and biological evaluation of 3-(trimethoxyphenyl)-2(3H)-thiazole thiones as combretastatin analogs” (Eur J Med Chem, 2013)
Converted amounts (≈) assume the structure as drawn. The source made the active and inactive calls. The rule behind the calls is not given here.

What was measured:
MDA-MB-231 = experiment: Cytotoxicity against human MDA-MB-231 cells after 48 hrs by MTT assay; format: functional, cell-based; settings: MDA-MB-231, 48 h
In short: (§1)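 Log-phase cells harvested by trypsinization, seeded 24 h, then exposed to a range of compound concentrations for 48 h; etoposide positive and DMSO negative controls, final DMSO below 2%. Cells kept at 37 °C, 5% CO2, humidified. MTT formazan absorbance read; % inhibition = (Abs control − Abs treated)/Abs control × 100; IC50 from concentration–response curves by regression.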

MCF7 [1] = experiment: Cytotoxicity against human MCF7 cells after 48 hrs by MTT assay; format: functional, cell-based; settings: MCF7, 48 h; in short: as §1
T47D [2] = experiment: Cytotoxicity against human T47D cells after 48 hrs by MTT assay; format: functional, cell-based; in short: as §1
MCF7 [3] = experiment: Induction of apoptosis in human MCF7 cells assessed as early apoptotic cells at IC50 using annexin V-PE/7-AAD double staining by flow cytometry (reference value: 4.88%); format: functional
MCF7 [4] = experiment: Induction of apoptosis in human MCF7 cells assessed as late apoptotic cells at IC50 using annexin V-PE/7-AAD double staining by flow cytometry (reference value: 0.12%); format: functional
MCF7 [5] = experiment: Induction of apoptosis in human MCF7 cells assessed as viable cells at IC50 using annexin V-PE/7-AAD double staining by flow cytometry (reference value: 95%); format: functional
MCF7 [6] = experiment: Induction of apoptosis in human MCF7 cells assessed as necrotic cells at IC50 using annexin V-PE/7-AAD double staining by flow cytometry (reference value: 0%); format: functional
MCF7 [7] = experiment: Induction of apoptosis in human MCF7 cells at IC50 after 24 hrs by acridine orange/ethidium bromide staining test; format: functional, cell-based
T47D [8] = experiment: Induction of apoptosis in human T47D cells at IC50 after 24 hrs by acridine orange/ethidium bromide staining test; format: functional, cell-based
MRC5 [9] = experiment: Cytotoxicity against human MRC5 cells after 48 hrs by MTT assay; format: cell-based; settings: MRC5, 48 h; in short: as §1
MRC5 [10] = experiment: Selectivity index, ratio of IC50 for human MRC5 cells to IC50 for human MDA-MB-231 cells; format: functional
In short: (§2)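 Ratio of IC50 in non-tumoral MRC-5 cells to IC50 in the cancer line, both from the 48 h MTT assay.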

MCF7 [11] = experiment: Selectivity index, ratio of IC50 for human MRC5 cells to IC50 for human MCF7 cells; format: functional; in short: as §2
MRC5 [12] = experiment: Selectivity index, ratio of IC50 for human MRC5 cells to IC50 for human T47D cells; format: functional; in short: as §2
Ovis aries = species on record: Ovis aries; experiment: Inhibition of sheep brain tubulin polymerization assessed as reduction of microtubule assembly
[13] = Inhibition of sheep brain tubulin polymerization assessed as reduction of microtubule assembly after 30 mins by UV-visible spectrophotometry

Structure (SMILES) | IC50 (MDA-MB-231) | IC50 (MCF7 [1]) | IC50 (T47D [2]) | also measured
COc1cc(-n2c(-c3ccc(-c4ccccc4)cc3)csc2=S)cc(OC)c1OC | > 100 µg/mL | 45.3 µg/mL (≈ 104 µM) | > 100 µg/mL | 
COc1cc(-n2c(-c3ccccc3)csc2=S)cc(OC)c1OC | 52 µg/mL (≈ 145 µM) | > 100 µg/mL | 31.6 µg/mL (≈ 87.9 µM) | 
COc1cc(-n2c(-c3ccc(Cl)cc3)csc2=S)cc(OC)c1OC | > 100 µg/mL | > 100 µg/mL | > 100 µg/mL | 
COc1cc(-n2c(-c3ccc(Cl)cc3Cl)csc2=S)cc(OC)c1OC | 49 µg/mL (≈ 114 µM) | 23.6 µg/mL (≈ 55.1 µM) | 43.4 µg/mL (≈ 101 µM) | 
COc1ccc(-c2csc(=S)n2-c2cc(OC)c(OC)c(OC)c2)cc1 | 53.8 µg/mL (≈ 138 µM) | > 100 µg/mL | > 100 µg/mL | 
COc1ccc(C(=O)CSC(=S)Nc2cc(OC)c(OC)c(OC)c2)cc1 | 16.4 µg/mL (≈ 40.2 µM) | 18.6 µg/mL (≈ 45.6 µM) | 29.9 µg/mL (≈ 73.4 µM) | 
COc1cc([C@@H]2c3cc4c(cc3[C@@H](O[C@@H]3O[C@@H]5CO[C@@H](C)O[C@H]5[C@H](O)[C@H]3O)[C@H]3COC(=O)[C@H]23)OCO4)cc(OC)c1O [ETOPOSIDE] | 7.2 µg/mL (≈ 12.2 µM) | 9.4 µg/mL (≈ 16 µM) | 8.2 µg/mL (≈ 13.9 µM) | Activity (MCF7 [3]): 16.6%; Activity (MCF7 [4]): 0.01%; Activity (MCF7 [5]): 83.39%; Activity (MCF7 [6]): 0%
COc1cc(N2C(=S)SCC2(O)c2ccc(Br)cc2)cc(OC)c1OC (racemic) | 15.1 µg/mL (≈ 33.1 µM) | 16.5 µg/mL (≈ 36.2 µM) | 16.3 µg/mL (≈ 35.7 µM) | 
COc1cc(N2C(=S)SCC2(O)c2ccc(Cl)cc2Cl)cc(OC)c1OC (racemic) | 14.5 µg/mL (≈ 32.5 µM) | 9.6 µg/mL (≈ 21.5 µM) | 16.9 µg/mL (≈ 37.9 µM) | Activity (MCF7 [3]): 51.67%; Activity (MCF7 [4]): 0.02%; Activity (MCF7 [5]): 48.32%; Activity (MCF7 [6]): 0%; Activity (MCF7 [7]): Active; Activity (T47D [8]): Active; IC50 (MRC5 [9]): 47.3 µg/mL (≈ 106 µM)
COc1cc(-n2c(-c3ccc(O)cc3)csc2=S)cc(OC)c1OC | 22.9 µg/mL (≈ 61 µM) | 35.1 µg/mL (≈ 93.5 µM) | 26.4 µg/mL (≈ 70.3 µM) | 
COc1cc(-n2c(-c3ccc(F)cc3)csc2=S)cc(OC)c1OC | 19.5 µg/mL (≈ 51.7 µM) | 38.5 µg/mL (≈ 102 µM) | 38.9 µg/mL (≈ 103 µM) | 
COc1ccc(-n2c(-c3ccccc3)csc2=S)cc1OC | 19.1 µg/mL (≈ 58 µM) | 17.6 µg/mL (≈ 53.4 µM) | 33.1 µg/mL (≈ 100 µM) | 
COc1cc(-n2c(-c3ccc(C)cc3)csc2=S)cc(OC)c1OC | 11.8 µg/mL (≈ 31.6 µM) | 19.7 µg/mL (≈ 52.7 µM) | 16.3 µg/mL (≈ 43.6 µM) | Activity (MCF7 [3]): 66.47%; Activity (MCF7 [4]): 0.26%; Activity (MCF7 [5]): 33.24%; Activity (MCF7 [6]): 0.02%; Activity (MCF7 [7]): Active; Activity (T47D [8]): Active; Ratio IC50 (MRC5 [10]): >5; Ratio IC50 (MCF7 [11]): >5; Ratio IC50 (MRC5 [12]): >5; IC50 (MRC5 [9]): > 100 µg/mL; inhibition (Ovis aries): Dose-dependent effect; pIC50 [13]: 4.14
COc1ccc(-n2c(-c3ccccc3)csc2=S)cc1 | 36.8 µg/mL (≈ 123 µM) | 88.5 µg/mL (≈ 296 µM) | 23.2 µg/mL (≈ 77.5 µM) | 
COc1cc(-n2c(-c3ccc(Br)cc3)csc2=S)cc(OC)c1OC | 58 µg/mL (≈ 132 µM) | > 100 µg/mL | > 100 µg/mL | 
COc1cc(-n2c(-c3ccc(O)c(O)c3)csc2=S)cc(OC)c1OC | 29.8 µg/mL (≈ 76.1 µM) | > 100 µg/mL | 24.9 µg/mL (≈ 63.6 µM) | 
